Measurements as given in ChEMBL document CHEMBL3259707, “Design and synthesis of human ABCB1 (P-glycoprotein) inhibitors by peptide coupling of diverse chemical scaffolds on carboxyl and amino termini of (S)-valine-derived thiazole amino acid” (J Med Chem, 2014).
Blank lines part the entries; values can stand above or below the compound they belong to.

Columns and labels:
[1] = Retention time of the compound by HPLC analysis; type: physicochemical
Method in brief: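 Reverse-phase C18 HPLC, isocratic acetonitrile/water 60:40, 1.0 mL/min, UV 254 nm; purity from major-peak area.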

[2] = target: T1, ATP-dependent translocase ABCB1 (Homo sapiens, UniProt P08183); experiment: Inhibition of human wild type P-gp expressed in BacMam virus infected human HeLa cells assessed as calcein-AM accumulation at 10 uM after 10 mins by flow cytometry; type: cell-based
T1 sequence (P08183 whole entry): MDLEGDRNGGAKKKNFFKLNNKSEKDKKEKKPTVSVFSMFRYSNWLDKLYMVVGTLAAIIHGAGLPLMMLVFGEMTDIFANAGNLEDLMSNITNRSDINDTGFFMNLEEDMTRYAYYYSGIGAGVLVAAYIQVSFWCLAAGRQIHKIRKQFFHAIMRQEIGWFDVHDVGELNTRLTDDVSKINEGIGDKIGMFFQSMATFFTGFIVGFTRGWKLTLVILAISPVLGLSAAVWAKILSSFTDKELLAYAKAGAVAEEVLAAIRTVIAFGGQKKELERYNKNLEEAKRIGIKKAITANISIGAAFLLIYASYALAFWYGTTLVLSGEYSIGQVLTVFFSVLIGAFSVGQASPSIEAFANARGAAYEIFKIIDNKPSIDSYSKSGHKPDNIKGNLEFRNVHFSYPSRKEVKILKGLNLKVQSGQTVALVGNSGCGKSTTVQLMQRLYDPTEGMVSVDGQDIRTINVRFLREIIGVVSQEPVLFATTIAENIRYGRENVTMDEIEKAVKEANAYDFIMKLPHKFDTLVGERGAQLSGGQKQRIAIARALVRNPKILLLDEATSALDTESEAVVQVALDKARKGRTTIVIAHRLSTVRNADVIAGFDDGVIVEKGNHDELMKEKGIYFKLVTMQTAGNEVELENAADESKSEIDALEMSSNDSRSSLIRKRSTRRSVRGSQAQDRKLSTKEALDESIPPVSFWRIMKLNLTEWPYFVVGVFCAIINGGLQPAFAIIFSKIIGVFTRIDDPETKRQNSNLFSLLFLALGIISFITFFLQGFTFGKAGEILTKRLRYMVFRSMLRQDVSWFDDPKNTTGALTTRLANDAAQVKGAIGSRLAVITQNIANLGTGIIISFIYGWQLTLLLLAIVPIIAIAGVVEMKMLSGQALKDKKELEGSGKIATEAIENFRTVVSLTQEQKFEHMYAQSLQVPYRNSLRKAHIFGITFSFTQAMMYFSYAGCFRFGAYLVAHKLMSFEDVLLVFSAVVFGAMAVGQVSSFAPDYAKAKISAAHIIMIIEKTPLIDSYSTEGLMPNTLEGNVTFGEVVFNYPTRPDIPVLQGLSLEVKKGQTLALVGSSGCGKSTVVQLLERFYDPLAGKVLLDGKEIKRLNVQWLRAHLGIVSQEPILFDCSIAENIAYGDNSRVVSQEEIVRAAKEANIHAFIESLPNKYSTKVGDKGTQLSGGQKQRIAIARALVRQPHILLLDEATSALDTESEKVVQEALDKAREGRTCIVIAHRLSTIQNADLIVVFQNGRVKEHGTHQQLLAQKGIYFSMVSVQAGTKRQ
Method in brief: (§1)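 HeLa cells transduced with BacMam WT-P-gp (10–15 particles/cell); 10 mM butyric acid added after 3–4 h, grown overnight at 37 °C. Trypsinized cells exposed to compound, then 0.5 μM calcein-AM for 10 min at 37 °C in the dark. […] Two independent experiments in triplicate, ± SD.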

[3] = Retardation factor of the compound using EtOAc-n-hexane at ratio of 3:2 by thin layer chromatography; type: physicochemical
[4] = Cytotoxicity against human HEK293 cells assessed as cell survival at 10 uM by MTT assay; type: cell-based; settings: read-out: Activity
Method in brief: (§2)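 Cells seeded at 5000–6000 per well in triplicate, attached 24 h at 37 °C, 5% CO2, then exposed to compound for 72 h. MTT (4 mg/mL) added for 4 h, formazan dissolved in DMSO, absorbance read at 570 nm. Four independent experiments. HEK/ABCB1 and HEK293 kept in DMEM with G418 (2 mg/mL). All lines drug-free for over 2 weeks beforehand.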

[5] = target: T1, ATP-dependent translocase ABCB1; experiment: Reversal of Pgp-1-mediated multidrug resistance in human HEK293 cells overexpressing human ABCB1 assessed as potentiation of paclitaxel cytotoxicity at 1 uM treated for 2 hrs prior to paclitaxel challenge measured after 72 hrs by MTT assay relative to paclitaxel alone-treated control; type: cell-based; settings: hek293, 72 h
Method in brief: (§3)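 MTT reversal assay. Cells seeded 5000–6000/well and attached 24 h; modulator added 2 h before graded paclitaxel; 72 h at 37 °C; MTT 4 h, DMSO solubilisation, A570. Paclitaxel IC50 taken from killing curves. Fold-resistance = paclitaxel IC50 (± modulator) ÷ paclitaxel IC50 in parental SW620 or HEK293. Four independent experiments in triplicate, mean ± SEM. Cells drug-free >2 weeks beforehand.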

[6] = target: T1, ATP-dependent translocase ABCB1; experiment: Reversal of Pgp-1-mediated multidrug resistance in human SW620/Ad300 cells overexpressing ABCB1 assessed as potentiation of paclitaxel cytotoxicity at 1 uM treated for 2 hrs prior to paclitaxel challenge measured after 72 hrs by MTT assay relative to paclitaxel alone-treated control; type: cell-based; settings: sw-620, 72 h; method in brief: as §3
[7] = Cytotoxicity against human SW620/Ad300 cells overexpressing ABCB1 assessed as cell survival at 10 uM by MTT assay; type: ADME, cell-based, SW-620; settings: SW620/Ad300 cells that overexpress ABCB1, read-out: Activity; method in brief: as §2
[8] = target: T1, ATP-dependent translocase ABCB1; experiment: Displacement of […] from ABCB1 (unknown origin) expressed in High Five insect cell membrane at >5 uM preincubated for 10 mins by autoradiography; settings: for inhibition (INH): human
Method in brief: (§4)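 Compound 0–20 μM, 10 min at 37 °C. Then [125I]-IAAP (2200 Ci/mmol; 4–6 nM) added for 5 min under minimal light. UV 365 nm for 10 min, labeling read by autoradiography. Two independent experiments; curve fitted by one-phase decay.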

[9] = Cytotoxicity against human SW620 cells assessed as cell survival at 10 uM by MTT assay; type: cell-based, SW-620; settings: read-out: Activity; method in brief: as §2
[10] = target: T1, ATP-dependent translocase ABCB1; experiment: Stimulation of ATPase activity of ABCB1 (unknown origin) expressed in High Five insect cell membrane assessed as ATP hydrolysis
Method in brief: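 Vanadate-sensitive ATPase of P-gp in crude High Five membranes (10 μg protein/100 μL). Compound 0–10 μM, with and without 0.3 mM sodium orthovanadate, in ATPase assay buffer. […] Three independent experiments in duplicate, mean ± SEM.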

[11] = target: T1, ATP-dependent translocase ABCB1; experiment: Stimulation of ATPase activity of ABCB1 (unknown origin) expressed in High Five insect cell membrane assessed as ATP hydrolysis at >2.5 uM relative to control
[12] = target: T1, ATP-dependent translocase ABCB1; experiment: Reversal of Pgp-1-mediated multidrug resistance in human HEK293 cells overexpressing human ABCB1 assessed as potentiation of paclitaxel cytotoxicity at 10 uM treated for 2 hrs prior to paclitaxel challenge measured after 72 hrs by MTT assay relative to paclitaxel alone-treated control; type: cell-based; settings: hek293, 72 h
Method in brief: (§5)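 Cells seeded at 5000–6000/well, attached 24 h at 37 °C, 5% CO2, then preincubated 2 h ± reversal agent before paclitaxel dilutions; after 72 h, MTT (4 mg/mL) 4 h, formazan dissolved in DMSO, absorbance 570 nm. Paclitaxel IC50 from killing curves; fold-resistance = IC50 divided by parental paclitaxel IC50. Four independent experiments in triplicate. HEK lines kept with G418 (2 mg/mL).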

[13] = target: T1, ATP-dependent translocase ABCB1; experiment: Reversal of Pgp-1-mediated multidrug resistance in human SW620 cells assessed as potentiation of paclitaxel cytotoxicity at 10 uM treated for 2 hrs prior to paclitaxel challenge measured after 72 hrs by MTT assay relative to paclitaxel alone-treated control; type: cell-based; settings: sw-620, 72 h; method in brief: as §5
[14] = target: T1, ATP-dependent translocase ABCB1; experiment: Reversal of Pgp-1-mediated multidrug resistance in human SW620 cells assessed as potentiation of paclitaxel cytotoxicity at 1 uM treated for 2 hrs prior to paclitaxel challenge measured after 72 hrs by MTT assay relative to paclitaxel alone-treated control; type: cell-based; settings: sw-620, 72 h; method in brief: as §3
[15] = target: T1, ATP-dependent translocase ABCB1; experiment: Displacement of […] from ABCB1 (unknown origin) expressed in High Five insect cell membrane preincubated for 10 mins by autoradiography; method in brief: as §4
[16] = target: T1, ATP-dependent translocase ABCB1; experiment: Reversal of Pgp-1-mediated multidrug resistance in human SW620 cells assessed as potentiation of paclitaxel cytotoxicity at 3 uM treated for 2 hrs prior to paclitaxel challenge measured after 72 hrs by MTT assay relative to paclitaxel alone-treated control; type: cell-based; settings: sw-620, 72 h; method in brief: as §3
[17] = target: T1, ATP-dependent translocase ABCB1; experiment: Inhibition of human wild type P-gp expressed in BacMam virus infected human HeLa cells assessed as calcein-AM accumulation after 10 mins by flow cytometry; type: cell-based; method in brief: as §1
[18] = target: T1, ATP-dependent translocase ABCB1; experiment: Reversal of Pgp-1-mediated multidrug resistance in human SW620/Ad300 cells overexpressing ABCB1 assessed as potentiation of paclitaxel cytotoxicity at 3 uM treated for 2 hrs prior to paclitaxel challenge measured after 72 hrs by MTT assay relative to paclitaxel alone-treated control; type: cell-based; settings: sw-620, 72 h; method in brief: as §3
[19] = target: T1, ATP-dependent translocase ABCB1; experiment: Reversal of Pgp-1-mediated multidrug resistance in human SW620/Ad300 cells overexpressing ABCB1 assessed as potentiation of paclitaxel cytotoxicity at 10 uM treated for 2 hrs prior to paclitaxel challenge measured after 72 hrs by MTT assay relative to paclitaxel alone-treated control; type: cell-based; settings: sw-620, 72 h; method in brief: as §5
[20] = target: T1, ATP-dependent translocase ABCB1; experiment: Reversal of Pgp-1-mediated multidrug resistance in human HEK293 cells assessed as potentiation of paclitaxel cytotoxicity at 3 uM treated for 2 hrs prior to paclitaxel challenge measured after 72 hrs by MTT assay relative to paclitaxel alone-treated control; type: cell-based; settings: hek293, 72 h; method in brief: as §3
[21] = target: T1, ATP-dependent translocase ABCB1; experiment: Reversal of Pgp-1-mediated multidrug resistance in human HEK293 cells overexpressing human ABCB1 assessed as potentiation of paclitaxel cytotoxicity at 3 uM treated for 2 hrs prior to paclitaxel challenge measured after 72 hrs by MTT assay relative to paclitaxel alone-treated control; type: cell-based; settings: hek293, 72 h; method in brief: as §3
[22] = target: T1, ATP-dependent translocase ABCB1; experiment: Stimulation of ATPase activity of ABCB1 (unknown origin) expressed in High Five insect cell membrane assessed as ATP hydrolysis at 0.5 to 2.5 uM relative to control
[23] = Cytotoxicity against human HEK293 cells overexpressing human ABCB1 assessed as cell survival at 10 uM by MTT assay; type: ADME, cell-based; settings: HEK293 cells that overexpress human ABCB1, read-out: Activity; method in brief: as §2
[24] = target: T1, ATP-dependent translocase ABCB1; experiment: Reversal of Pgp-1-mediated multidrug resistance in human HEK293 cells assessed as potentiation of paclitaxel cytotoxicity at 1 uM treated for 2 hrs prior to paclitaxel challenge measured after 72 hrs by MTT assay relative to paclitaxel alone-treated control; type: cell-based; settings: hek293, 72 h; method in brief: as §3
[25] = target: T1, ATP-dependent translocase ABCB1; experiment: Reversal of Pgp-1-mediated multidrug resistance in human HEK293 cells assessed as potentiation of paclitaxel cytotoxicity at 10 uM treated for 2 hrs prior to paclitaxel challenge measured after 72 hrs by MTT assay relative to paclitaxel alone-treated control; type: cell-based; settings: hek293, 72 h; method in brief: as §5
[26] = Cytotoxicity against human SW620/Ad300 cells overexpressing ABCB1 assessed as cell survival at 3 uM by MTT assay; type: ADME, cell-based, SW-620; settings: SW620/Ad300 cells that overexpress ABCB1, read-out: Activity
Method in brief: (§6)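 MTT survival. Cells seeded 5000–6000/well, attached 24 h at 37 °C, 5% CO2; test agent for 72 h; MTT 4 mg/mL stock added, 4 h at 37 °C; formazan dissolved in DMSO, A570 read. Four independent experiments, each in triplicate. SW620/Ad300 is the doxorubicin-selected P-gp subline of SW620; HEK293 grown in DMEM with G418 (2 mg/mL). All cells kept drug-free >2 weeks before assay.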

[27] = target: T1, ATP-dependent translocase ABCB1; experiment: Inhibition of human P-gp
[28] = Cytotoxicity against human HEK293 cells assessed as cell survival at 3 uM by MTT assay; type: cell-based; settings: read-out: Activity; method in brief: as §6
[29] = Cytotoxicity against human HEK293 cells overexpressing human ABCB1 assessed as cell survival at 3 uM by MTT assay; type: ADME, cell-based; settings: HEK293 cells that overexpress human ABCB1, read-out: Activity
Method in brief: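 HEK293 cells stably transfected with human ABCB1 cDNA, kept in DMEM with G418 (2 mg/mL) and drug-free for over 2 weeks. Cells seeded at 5000–6000/well, attached 24 h at 37 °C, 5% CO2, then exposed 72 h to modulator. MTT (4 mg/mL) added for 4 h, formazan dissolved in DMSO, absorbance read at 570 nm. Four independent experiments, each in triplicate.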

[30] = Inhibition of mouse P-gp
[31] = Cytotoxicity against human SW620 cells assessed as cell survival at 3 uM by MTT assay; type: cell-based, SW-620; settings: read-out: Activity; method in brief: as §6

SMILES: COc1cc(C(=O)N[C@H](c2nc(C(=O)Nc3ccc(C(=O)c4ccccc4)cc3)cs2)C(C)C)cc(OC)c1OC
- Retention_time [1]: 6.8 min
- inhibition (INH) [2]: 18%
- Rf [3]: 0.5

SMILES: COc1cc(C(=O)N[C@H](c2nc(C(=O)Nc3ccccc3C(=O)c3ccccc3)cs2)C(C)C)cc(OC)c1OC
- viability at 10 µM [4]: > 85%
- Ratio [5]: 12.9
- Ratio [6]: 31
- viability at 10 µM [7]: > 85%
- IC50 [8]: 0.72 µM
- inhibition (INH) [8]: 90%
- viability at 10 µM [9]: > 85%
- EC50 [10]: 0.027 µM
- Activity ([10]; human): Dose-dependent effect
- Retention_time [1]: 9.4 min
- Ratio [11]: 1.8
- Ratio [12]: 2
- Ratio [13]: 1
- Ratio [14]: 1.2
- inhibition (INH) [15]: Dose-dependent effect
- Ratio [16]: 1
- IC50 [17]: 1 µM
- inhibition (INH) ([17]; human, hela, 10 min): Dose-dependent effect
- Ratio [18]: 8.5
- Ratio [19]: 1.8
- Ratio [20]: 1
- Ratio [21]: 3.1
- Ratio [22]: 2
- viability at 10 µM [23]: > 85%
- Ratio [24]: 1
- Ratio [25]: 1
- Rf [3]: 0.45

SMILES: CC(C)[C@@H]1NC(=O)c2csc(n2)[C@H](C(C)C)NC(=O)c2csc(n2)[C@H](C(C)C)NC(=O)c2csc1n2
- viability at 3 µM [26]: > 85%
- inhibition (INH) [8]: 90%
- IC50 [27]: 1.5 µM
- viability at 3 µM [28]: > 85%
- inhibition (INH) [15]: Dose-dependent effect
- viability at 3 µM [29]: > 85%
- IC50 [30]: 2.7 µM
- viability at 3 µM [31]: > 85%

Continued, values first:

- Retention_time [1]: 9.5 min
- inhibition (INH) [2]: 54%
- Rf [3]: 0.4
SMILES: COc1cc(C(=O)N[C@H](c2nc(C(=O)Nc3ccccc3C(=O)c3ccc(F)cc3)cs2)C(C)C)cc(OC)c1OC

- IC50 [30]: 8.4 µM
SMILES: CC(C)[C@H]1NC(=O)c2csc(n2)[C@@H](C(C)C)NC(=O)c2csc(n2)[C@@H](C(C)C)NC(=O)c2csc1n2
